{"source": "ChEMBL document CHEMBL3526049", "about": "(Drug Metab Dispos, 2012)", "format_in_all_cases": "ADME, organism-based", "key": {"[1]": {"assay": "Oral bioavailability in MRP2-deficient Wistar rat at 5 mg/kg by LC-MS/MS analysis", "settings": "in vivo", "summary_of_the_method": "(§1)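 Male Wistar wild-type rats and Mrp2-deficient TR⁻ rats with femoral artery and vein cannulas. Sulfasalazine given as an iv bolus (5 mg/kg, water at pH 9–10) and by oral gavage, each followed by arterial plasma sampling over 24 h. Sulfasalazine and sulfapyridine measured by LC-MS/MS; noncompartmental parameters; mean ± S.D., n = 3.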"}, "[2]": {"assay": "Cmax in MRP2-deficient Wistar rat at 5 mg/kg, po by LC-MS/MS analysis", "design": "dose 5 mg/kg, route oral", "settings": "in vivo"}, "[3]": {"assay": "Oral bioavailability in MDR1A knockout Sprague-Dawley rat at 20 mg/kg by LC-MS/MS analysis", "settings": "in vivo", "summary_of_the_method": "(§2)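 Male Sprague-Dawley knockout rats or wild-type rats matched for age and weight, with femoral artery and vein cannulas. Crossover design: sulfasalazine 5 mg/kg iv bolus (water, pH 9–10) on day 0, then 20 mg/kg oral gavage (0.5% carboxymethyl cellulose in PBS, pH 7.4) on day 3. Arterial plasma collected 0–24 h. Sulfasalazine and sulfapyridine measured by LC-MS/MS; noncompartmental parameters; mean ± S.D., n = 4 to 8.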"}, "[4]": {"assay": "Half life in wild-type Sprague-Dawley rat at 20 mg/kg, po by LC-MS/MS analysis", "design": "dose 20 mg/kg, route oral", "settings": "in vivo", "summary_of_the_method": "as §2"}, "[5]": {"assay": "Oral bioavailability in BCRP knockout Sprague-Dawley rat at 20 mg/kg by LC-MS/MS analysis", "settings": "in vivo", "summary_of_the_method": "as §2"}, "[6]": {"assay": "Cmax in BCRP knockout Sprague-Dawley rat at 20 mg/kg, po by LC-MS/MS analysis", "design": "dose 20 mg/kg, route oral", "settings": "in vivo", "summary_of_the_method": "(§3)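 Male Sprague-Dawley knockout or age/weight-matched wild-type rats with femoral artery and vein cannulas. Crossover design: day 0 i.v. bolus 5 mg/kg sulfasalazine in water at pH 9–10, then day 3 gavage 20 mg/kg in 0.5% carboxymethyl cellulose/PBS pH 7.4. Arterial plasma was sampled to 24 h. Sulfasalazine and sulfapyridine were measured by LC-MS/MS (1–5000 ng/ml). Parameters are noncompartmental; n = 4–8, mean ± S.D.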"}, "[7]": {"assay": "Clearance in wild-type Wistar rat at 5 mg/kg, iv by LC-MS/MS analysis", "design": "dose 5 mg/kg, route intravenous", "settings": "in vivo", "summary_of_the_method": "(§4)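 Male Wistar wild-type or Mrp2-deficient TR⁻ rats with femoral artery and vein cannulas. Sulfasalazine was given as a 5 mg/kg i.v. bolus and as a 20 mg/kg oral dose. Arterial plasma was sampled to 24 h and analysed for parent and sulfapyridine by LC-MS/MS. Noncompartmental parameters; n = 3, mean ± S.D.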"}, "[8]": {"assay": "Tmax in MDR1A knockout Sprague-Dawley rat at 20 mg/kg, po by LC-MS/MS analysis", "design": "dose 20 mg/kg, route oral", "settings": "in vivo", "summary_of_the_method": "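Male Sprague-Dawley rats (knockout or wild type, matched for age and weight) with femoral artery and vein cannulas, recovered ≥2 days. In an i.v./oral crossover with a 3-day washout, sulfasalazine was given by oral gavage at 20 mg/kg in 0.5% carboxymethyl cellulose/PBS pH 7.4. Arterial plasma was sampled 0–24 h and analysed by LC-MS/MS (1–5000 ng/ml). Noncompartmental analysis; n = 4 to 8.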"}, "[9]": {"assay": "Oral bioavailability in BCRP knockout […]", "settings": "in vivo"}, "[10]": {"assay": "Clearance in MRP2-deficient Wistar rat at 5 mg/kg, iv by LC-MS/MS analysis", "design": "dose 5 mg/kg, route intravenous", "settings": "in vivo", "summary_of_the_method": "as §4"}, "[11]": {"assay": "Volume of distribution at steady state in MRP2 knockout Sprague-Dawley rat at 5 mg/kg, iv by LC-MS/MS analysis", "design": "dose 5 mg/kg, route intravenous", "settings": "in vivo, read-out: Vdss", "summary_of_the_method": "as §2"}, "[12]": {"assay": "Cmax in MDR1A knockout Sprague-Dawley rat at 20 mg/kg, po by LC-MS/MS analysis", "design": "dose 20 mg/kg, route oral", "settings": "in vivo", "summary_of_the_method": "as §3"}, "[13]": {"assay": "Half life in wild-type Sprague-Dawley rat at 5 mg/kg, iv by LC-MS/MS analysis", "design": "dose 5 mg/kg, route intravenous", "settings": "in vivo", "summary_of_the_method": "as §2"}, "[14]": {"assay": "AUC (infinity) in MDR1A knockout Sprague-Dawley rat at 5 mg/kg, iv by LC-MS/MS analysis", "design": "time infinity, dose 5 mg/kg, route intravenous", "settings": "plasma", "summary_of_the_method": "as §3"}, "[15]": {"assay": "Half life in wild-type Wistar rat at 5 mg/kg, iv by LC-MS/MS analysis", "design": "dose 5 mg/kg, route intravenous", "settings": "in vivo", "summary_of_the_method": "as §1"}, "[16]": {"assay": "Half life in BCRP knockout Sprague-Dawley rat at 5 mg/kg, iv by LC-MS/MS analysis", "design": "dose 5 mg/kg, route intravenous", "settings": "in vivo", "summary_of_the_method": "as §2"}, "[17]": {"assay": "Half life in BCRP knockout Sprague-Dawley rat at 20 mg/kg, po by LC-MS/MS analysis", "design": "dose 20 mg/kg, route oral", "settings": "in vivo", "summary_of_the_method": "as §2"}, "[18]": {"assay": "Clearance in MRP2 knockout Sprague-Dawley rat at 5 mg/kg, iv by LC-MS/MS analysis", "design": "dose 5 mg/kg, route intravenous", "settings": "in vivo", "summary_of_the_method": "as §3"}}}
{"smiles": "O=C(O)c1cc(/N=N/c2ccc(S(=O)(=O)Nc3ccccn3)cc2)ccc1O", "note": "[SULFASALAZINE]", "values": [{"measurement": "bioavailability", "setting": "[1]", "result": 1.5, "unit": "%"}, {"measurement": "Cmax", "setting": "[2]", "result": 144, "unit": "ng/mL"}, {"measurement": "bioavailability", "setting": "[3]", "result": 2.8, "unit": "%"}, {"measurement": "half-life", "setting": "[4]", "result": 156, "unit": "min"}, {"measurement": "bioavailability", "setting": "[5]", "result": 30, "unit": "%"}, {"measurement": "Cmax", "setting": "[6]", "result": 3870, "unit": "ng/mL"}, {"measurement": "clearance", "setting": "[7]", "result": 6.8, "unit": "mL/min/kg"}, {"measurement": "Tmax", "setting": "[8]", "result": 18, "unit": "min"}, {"measurement": "bioavailability", "setting": "[9]", "result": 37, "unit": "%"}, {"measurement": "clearance", "setting": "[10]", "result": 10.9, "unit": "mL/min/kg"}, {"measurement": "Vd", "setting": "[11]", "result": 1.3, "unit": "L/kg"}, {"measurement": "Cmax", "setting": "[12]", "result": 213, "unit": "ng/mL"}, {"measurement": "half-life", "setting": "[13]", "result": 96, "unit": "min"}, {"measurement": "AUC(0-inf)", "setting": "[14]", "result": 6260, "unit": "ng·h/mL"}, {"measurement": "half-life", "setting": "[15]", "result": 90, "unit": "min"}, {"measurement": "half-life", "setting": "[16]", "result": 84, "unit": "min"}, {"measurement": "half-life", "setting": "[17]", "result": 114, "unit": "min"}, {"measurement": "clearance", "setting": "[18]", "result": 22, "unit": "mL/min/kg"}]}
